Assay outcomes (PubChem)
T cruzi inh – blocks replication of Trypanosoma cruzi; T. cruzi beta-gal in NIH3T3, luminescence, 90 h; inhibition, % (no concentration beside the values); actives 1.4% (n = 300,000);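 active means mean inhibition across valid replicates above about 55%, limit read from the data; inconclusive means mean below that limit but half or more replicates reach it; inactive means mean below it, under half of replicates reach it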;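 further: signal also drops with host cell toxicity which is not excluded here; 0% = plate median of DMSO wells and 100% = zero luminescence signal; higher percent means less beta-gal luminescence so fewer parasites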
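System: Mouse NIH/3T3 fibroblasts infected with β-gal-expressing T. cruzi Tulahuen C4 | Quantity: NIH/3T3 cells, 5,000 per well | Reagent: 5000 reporter trypomastigotes per well | Dosing: Compound pinned at 50 nL/well, DMSO | Schedule: 3 h host attachment, then at least 90 h co-culture | Detection: GalScreen luminescence, 60 min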
CSC inhib – cancer stem cell inhibition. cancer stem cell-like cells viability, luminescence. inhibition, % at 7.5 µM. actives 1.1% (n = 300,000); in the data active means inhibition above about 75%; inconclusive means no clear call, values can overlap the other calls; tested in HMLE shEcad cells
HIF activator – HIF pathway transcriptional activation; U2OS HRE-luciferase reporter, luminescence; normalized: DMSO 0%, desferrioxamine 100%; AID 1910; actives 0.32% (n = 300,000); activation, % at 7.5 µM (by protocol);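 active means mean activation of at least 10% of the iron chelator positive control signal, with at least half of replicates also reaching 10%; inconclusive means mean and replicate majority disagree about reaching 10%; inactive means mean and most replicates under 10%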
PfHsp90 yeast 2 – reduces growth (ATP signal) of yeast expressing P. falciparum Hsp90. S. cerevisiae expressing PfHsp90, BacTiter-Glo ATP, 48 h; yeast lacking PDR1 and PDR3 efflux regulators. inhibition, % at 9.4 µM. actives 0.32% (n = 310,000). AID 504621;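 active means every replicate shows inhibition above about 80%, whatever the replicate mean, limit read from the data; inconclusive means mean inhibition reaches the set limit but some replicate falls short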;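 further: 0% = DMSO neutral controls and 100% = 20 µM radicicol positive controls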
SKKanGAS inh – inhibitors of SKKanGAS S. pyogenes growth in kanamycin (SK-promoter or general growth effect); actives 1.3% (n = 300,000); inhibition, % at 7.5 µM; AID 1662; BacTiter-Glo, 6 h;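 active means mean replicate score, as percent of positive control median, at least 50; inconclusive means mean below 50 but one replicate at or above 50; inactive means mean and every replicate below 50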;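 further: strain carries kanamycin resistance gene driven by streptokinase promoter and grows in 40 µg/ml kanamycin; loss of luminescence reflects streptokinase promoter inhibition or plain growth inhibition; 0% = median of DMSO wells and 100% = positive control at its reference dose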
Beta cell apopt – blocks beta cell apoptosis; actives 0.8% (n = 300,000); protection from apoptosis, % (concentration not given with the values); INS-1E cytokine-induced death, ATP luminescence, 48 h; percent of positive-control rescue, neutral wells zero;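 active means Every replicate reaches about 75%, or at least half do and their mean reaches it too, limit read from the data; inconclusive means At least half of replicates reach the limit but their mean does not; inactive means Under half of replicates reach the limit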;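 further: 0% = cytokine-treated negative control wells and 100% = positive control rescue; higher means more ATP so stronger rescue from cytokine killing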
Numbers without * were called inactive; ? = inconclusive; . = no result shown. The list is not random: actives were taken first. Their share in the collection is about 3.6%.

SMILES	T cruzi inh	CSC inhib	HIF activator	PfHsp90 yeast 2	SKKanGAS inh	Beta cell apopt
O=C(Nc1nc2ccccc2s1)c1cc(-c2ccccc2)nn1-c1ccccc1	21	44	2	-12	11	111*
Cc1ccc(S(=O)(=O)CNC(=S)c2ccc3ccccc3c2)cc1	-23	0	0	-14	62*	-9
CCN(CC)CCNc1ncnc2c1sc1nc(N3CCCC3)c3c(c12)CC(C)(C)OC3	61*	20	-1	-32	0	3
COc1ccc(CN2CC[C@H]3C=CCc4cccc(c43)C2)cc1	.	13	.	2	.	7
Cc1cc(C)nc(N/N=C/C2=C(O)CC(c3ccc(F)cc3)CC2=O)n1 (centres undefined)	10	24	22*	.	-2	66
CC(Sc1nc2cc([N+](=O)[O-])ccc2n1-c1cccc(C(F)(F)F)c1)C(=O)NC(N)=O (centres undefined)	17	1	0	-23	51*	3
Cc1ccc(NC(=O)c2c(C(F)(F)F)nn(C)c2SCc2cccc(C(F)(F)F)c2)cc1C	59*	36	1	-4	11	88*
COc1cc(NC(=O)c2cccc([N+](=O)[O-])c2)ccc1NC(=O)c1ccco1	16	-4	0	-52	-4	-3
Nc1ccc(N2CCN(c3ccc(Cl)c(Cl)c3)CC2)cc1	-22	92*	0	17	4	11
O=C(Nc1cccc(Br)c1)c1ccc2c(c1)SC1=NS(=O)(=O)CCN12	.	15	.	5	.	11
COc1cc(CNC(C)c2ccccc2)cc(Br)c1OCc1ccc(F)cc1 (centres undefined)	55*	56	-2	-4	12	113*
Cc1ccc(CN2CCN(/N=C/c3ccc(Cl)c([N+](=O)[O-])c3)CC2)cc1	62*	-9	0	40	2	.
S=C(Nc1ccc(Oc2ccc(NC(=S)NC3CCCCC3)cc2)cc1)NC1CCCCC1	35	7	0	-56	10	12
O=C(CSc1nc(-c2ccccc2)nc2ccccc12)Nc1cccc(C(=O)O)c1	6	6	0	-5	38	-2
COc1ccc(NS(=O)(=O)c2ccc(N3CCOCC3)c(NC(=O)c3ccc(F)cc3)c2)cc1	-33	23	1	-16	-9	8
N#Cc1ccc(Nc2nc(-c3ccc(O)cc3O)cs2)cc1C(F)(F)F	.	85*	.	-72	.	8
O=C1CC(c2ccccc2)Oc2cc(O)cc(O)c21 (centres undefined)	-26	3	1	18	5	.
O=C(c1ccc(-c2ccc([N+](=O)[O-])cc2)o1)N1CCN(S(=O)(=O)c2cccs2)CC1	.	.	.	.	.	3
Cc1ccc(N=Nc2ccc(O)cc2)c(Br)c1	5	87*	4	116*	7	8
O=C(/C=C/c1ccco1)NCC1OCCc2ccccc21 (centres undefined)	-2	111*	0	-6	6	107*
O=C1c2cccc3cccc(c23)C(=O)N1CCN1CCN(CC(O)COc2ccccc2)CC1 (centres undefined)	29	27	0	-15	3	3
CCS(=O)(=O)N1CCN(c2ccc(C(=O)N3CCOCC3)cc2[N+](=O)[O-])CC1	-3	-6	0	-8	2	-14
N#CC(C(=O)c1ccccc1)=C1SCCS1	-5	-14	1	-30	-4	-5
CC(=O)Nc1ccc(S(=O)(=O)c2ccc([N+](=O)[O-])cc2)cc1	70*	12	0	8	5	3
COc1ccc(NC(=S)NC(=O)C2CCC2)cc1	-16	7	2	5	-7	-1
SMILES	T cruzi inh	CSC inhib	HIF activator	PfHsp90 yeast 2	SKKanGAS inh	Beta cell apopt
COc1ccc(CC2(CO)CCN(Cc3nc(C(C)C)cs3)CC2)cc1	68*	-5	0	16	2	4
Oc1c(Cl)c(Cl)c2ncccc2c1Cl	.	.	.	-8	.	.
Cc1cccc(N2CCN(C(=O)CCCCCn3c(=S)[nH]c4ccc(N5CCOCC5)cc4c3=O)CC2)c1C	65*	71	-1	-2	32	31
O=C(CN1C(=O)NC2(CCCC2)C1=O)N1CCN(S(=O)(=O)c2ccc(Cl)c(C(F)(F)F)c2)CC1	-3	-12	-1	.	-1	1
CCCOc1ccc(/C(O)=C2\C(=O)C(=O)N(c3ccccn3)C2c2ccccc2F)cc1C (centres undefined)	-3	-13	2	-4	47	-11
CCN(CC(=O)N1CCOCC1)S(=O)(=O)c1ccccc1	5	-7	0	-22	2	1
CCOc1ccccc1-c1nc(-c2ccc(NC(=O)Cc3ccccc3OC)cc2)no1	56*	.	-1	14	6	5
CN1C[C@@H]2[C@@H]3C(=O)N(C)C(=O)[C@@H]3[C@](C)(C1=O)N2C(=O)c1ccc(Cl)cc1	.	.	.	3	.	.
CC(C)Nc1nc(NC(C)C)nc(N(C)C(N)=O)n1	-10	12	0	-13	-1	0
CCCc1nc2oc3c(Cl)ncnc3c2c2c1CCCC2	3	2	0	25	53*	-8
COc1ccc2ccccc2c1/C=N/NC(=S)Nc1cc(S(=O)(=O)N2CCOCC2)ccc1N1CCOCC1	46	.	1	-23	22	-4
CCCCNC1c2ccccc2C(=O)N1Cc1ccccc1 (centres undefined)	-6	-2	0	-49	6	.
CC1=CCC2C(=O)N(c3cccc(C(=O)Nc4ccccc4Cl)c3)C(=O)C2C1 (centres undefined)	3	-1	0	-7	11	-2
CCC1(c2ccc(F)cc2)NC(=O)N(CC(=O)NC2CCCCCC2)C1=O (centres undefined)	.	-14	.	1	.	3
CCN(CC)S(=O)(=O)c1ccc2oc(SCC(=O)Nc3cc(C)on3)nc2c1	60*	41	1	-39	2	64
Cc1cc(C)c(S(=O)(=O)NCC23C=CC(O2)C2C(=O)N(c4ccccc4)C(=O)C23)c(C)c1 (centres undefined)	-7	-17	-1	104*	-6	-7
O=C(N/N=C/c1cc(Br)c(O)c(Br)c1)c1cc2c(ccc3ccccc32)o1	.	-3	.	.	.	4
CC1CC(=O)c2c(cc3c(-c4c(O)cc(O)c5c(O)c6c(cc45)OC(C)CC6=O)c(O)cc(O)c3c2O)O1 (centres undefined)	71*	-1	0	13	107*	98*
CC(C)Sc1cc(N2CCOCC2)nc(-c2ccccc2)n1	25	24	-1	-50	-4	-6
Cc1cccc(NC2=NC(C)(C)N=C(N)N2)c1	-54	.	-2	-5	111*	3
C[C@@]12C(=O)N(Cc3ccc(F)cc3)CC(=O)N1[C@H]1c3cc(Cl)ccc3OC[C@@H]1[C@@H]2c1ccccc1	.	26	.	-60	.	8
COc1ccc(-c2[nH]ncc2N=Nc2ccccc2)cc1	6	94*	2	-64	29	-14
CSCCCNC(=S)N1CCc2ccccc2C1	-2	-2	0	-22	0	-2
CN(C)CCCNc1cc(C(C)(C)C)nc2c(-c3ccccc3)cnn12	56*	99*	1	8	29	113*
